ChEMBL document CHEMBL4004834, “Transition State-Based Sialyltransferase Inhibitors: Mimicking Oxocarbenium Ion by Simple Amide” (J Med Chem, 2017)

Tests used:
[1] = target: T1, Beta-galactoside alpha-2,6-sialyltransferase 1 (Homo sapiens, UniProt P15907); assay: Inhibition of recombinant human N-terminal His-tagged ST6Gal-1 (44 to 406 residues) using CMP-Neu5Ac as substrate […] by UV/RP-HPLC method
T1 sequence (P15907 whole entry): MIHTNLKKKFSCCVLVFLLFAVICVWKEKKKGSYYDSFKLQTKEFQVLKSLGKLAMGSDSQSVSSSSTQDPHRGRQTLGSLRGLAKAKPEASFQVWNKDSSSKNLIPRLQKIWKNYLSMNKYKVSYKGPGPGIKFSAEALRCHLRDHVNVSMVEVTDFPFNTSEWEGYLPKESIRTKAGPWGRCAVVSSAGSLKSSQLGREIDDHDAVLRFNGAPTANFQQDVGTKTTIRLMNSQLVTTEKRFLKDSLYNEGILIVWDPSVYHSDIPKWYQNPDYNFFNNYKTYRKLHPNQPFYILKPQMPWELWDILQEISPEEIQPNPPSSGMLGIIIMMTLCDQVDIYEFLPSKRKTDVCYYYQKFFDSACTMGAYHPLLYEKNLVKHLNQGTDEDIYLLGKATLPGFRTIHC

[2] = target: T2, Beta-galactoside alpha-2,6-sialyltransferase 1 (Homo sapiens) (UniProt P15907); assay: Inhibition of recombinant human N-terminal His-tagged ST6Gal-1 (44 to 406 residues) at 1 uM using CMP-Neu5Ac as substrate […] by UV/RP-HPLC method
T2 sequence (whole entry): T1 sequence (P15907 whole entry)
How it was run: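 hST6Gal-I (aa 44-406), 80 ng per reaction, in pH 6.5 Mes buffer with 2 mM MnCl2 and 0.5% Triton X-100. Inhibitor at 1 µM with CMP-Neu5Ac (250 µM stock) and p-nitrophenyl LacNAc acceptor (5 mM stock), 37 °C, 30 min. Quenched by water and 95 °C for 2 min. Product read by RP-HPLC at 300 nm; donor consumption kept below 15%. Duplicates averaged.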

[3] = target: T2, Beta-galactoside alpha-2,6-sialyltransferase 1 (Homo sapiens); assay: Inhibition of recombinant human ST6Gal-1 (44 to 406 residues) assessed as ratio of CMP-Neu5Ac Km to compound Ki […] by UV/RP-HPLC method

Structure (SMILES)	Ki [1]	inhibition [2]	Ratio [3]
Nc1ccn([C@@H]2O[C@H](COP(=O)(O)OC(CNC(=O)c3ccccc3)P(=O)(O)O)[C@@H](O)[C@H]2O)c(=O)n1 (stereo in doubt; 5a-l) [listing 1 of 2 here]	174 nM		
Nc1ccn([C@@H]2O[C@H](COP(=O)(O)OC(C(=O)N3CCCC3)P(=O)(O)O)[C@@H](O)[C@H]2O)c(=O)n1 (stereo in doubt; 5c-l) [listing 1 of 2 here]		65.7%	252
Nc1ccn([C@@H]2O[C@H](COP(=O)(O)OC(CNC(=O)c3ccccc3)P(=O)(O)O)[C@@H](O)[C@H]2O)c(=O)n1 (stereo in doubt; 5a-s) [listing 1 of 2 here]		88.9%	2600
Nc1ccn([C@@H]2O[C@H](COP(=O)(O)OC(C(=O)Nc3ccccc3)P(=O)(O)O)[C@@H](O)[C@H]2O)c(=O)n1 (stereo in doubt; 5b-l) [listing 1 of 2 here]	122 nM		
Nc1ccn([C@@H]2O[C@H](COP(=O)(O)OC(C(=O)N3CCCCC3)P(=O)(O)O)[C@@H](O)[C@H]2O)c(=O)n1 (stereo in doubt; 5d-s) [listing 1 of 2 here]		86.3%	2080
CC(=O)N[C@H]1[C@H](Oc2ccccc2)OC(C(OP(=O)(O)OC[C@H]2O[C@@H](n3ccc(N)nc3=O)[C@H](O)[C@@H]2O)P(=O)(O)O)=C[C@@H]1O (stereo in doubt; 1-h) [listing 1 of 2 here]			1580
Nc1ccn([C@@H]2O[C@H](COP(=O)(O)OC(c3ccccc3)P(=O)(O)O)[C@@H](O)[C@H]2O)c(=O)n1 (stereo in doubt; 2h) [listing 1 of 2 here]	200 nM		
Nc1ccn([C@@H]2O[C@H](COP(=O)(O)OC(CN3C(=O)CCC3=O)P(=O)(O)O)[C@@H](O)[C@H]2O)c(=O)n1 (stereo in doubt; 5e-l)		15.1%	
CC(=O)N[C@H]1[C@H](Oc2ccccc2)OC(C(OP(=O)(O)OC[C@H]2O[C@@H](n3ccc(N)nc3=O)[C@H](O)[C@@H]2O)P(=O)(O)O)=C[C@@H]1O (stereo in doubt; 1-h) [listing 2 of 2 here]	29 nM		
Nc1ccn([C@@H]2O[C@H](COP(=O)(O)OC(CN3C(=O)CCC3=O)P(=O)(O)O)[C@@H](O)[C@H]2O)c(=O)n1 (stereo in doubt; 5e-s) [listing 1 of 2 here]		58.8%	186
Nc1ccn([C@@H]2O[C@H](COP(=O)(O)OC(C(=O)N3CCCC3)P(=O)(O)O)[C@@H](O)[C@H]2O)c(=O)n1 (stereo in doubt; 5c-l) [listing 2 of 2 here]	165 nM		
Nc1ccn([C@@H]2O[C@H](COP(=O)(O)OC(c3ccccc3)P(=O)(O)O)[C@@H](O)[C@H]2O)c(=O)n1 (stereo in doubt; 2h) [listing 2 of 2 here]			230
Nc1ccn([C@@H]2O[C@H](COP(=O)(O)OC(CN3C(=O)c4ccccc4C3=O)P(=O)(O)O)[C@@H](O)[C@H]2O)c(=O)n1 (stereo in doubt; 5f-l)		14.3%	
CC(=O)N[C@H]1[C@H](Oc2ccccc2)OC(C(OP(=O)(O)OC[C@H]2O[C@@H](n3ccc(N)nc3=O)[C@H](O)[C@@H]2O)P(=O)(O)O)=C[C@@H]1O (stereo in doubt; 1-l) [listing 1 of 2 here]	690 nM		
Nc1ccn([C@@H]2O[C@H](COP(=O)(O)OC(CNC(=O)c3ccccc3)P(=O)(O)O)[C@@H](O)[C@H]2O)c(=O)n1 (stereo in doubt; 5a-l) [listing 2 of 2 here]		61.7%	239
Nc1ccn([C@@H]2O[C@H](COP(=O)(O)OC(C(=O)Nc3ccccc3)P(=O)(O)O)[C@@H](O)[C@H]2O)c(=O)n1 (stereo in doubt; 5b-s) [listing 1 of 2 here]		69.7%	393
Nc1ccn([C@@H]2O[C@H](COP(=O)(O)OC(C(=O)Nc3ccccc3)P(=O)(O)O)[C@@H](O)[C@H]2O)c(=O)n1 (stereo in doubt; 5b-s) [listing 2 of 2 here]	106 nM		

Structure (SMILES)	Ki [1]	inhibition [2]	Ratio [3]
Nc1ccn([C@@H]2O[C@H](COP(=O)(O)OC(C(=O)N3CCCCC3)P(=O)(O)O)[C@@H](O)[C@H]2O)c(=O)n1 (stereo in doubt; 5d-l) [listing 1 of 2 here]		80.3%	925
Nc1ccn([C@@H]2O[C@H](COP(=O)(O)OC(C3CCCC3)P(=O)(O)O)[C@@H](O)[C@H]2O)c(=O)n1 (some centres undefined)			7.1
Nc1ccn([C@@H]2O[C@H](COP(=O)(O)OC(C(=O)N3CCCC3)P(=O)(O)O)[C@@H](O)[C@H]2O)c(=O)n1 (stereo in doubt; 5c-S) [listing 1 of 2 here]	60 nM		
Nc1ccn([C@@H]2O[C@H](COP(=O)(O)OC(c3ccccc3)P(=O)(O)O)[C@@H](O)[C@H]2O)c(=O)n1 (stereo in doubt; 2l) [listing 1 of 2 here]			46
Nc1ccn([C@@H]2O[C@H](COP(=O)(O)OC(C(=O)Nc3ccccc3)P(=O)(O)O)[C@@H](O)[C@H]2O)c(=O)n1 (stereo in doubt; 5b-l) [listing 2 of 2 here]		67.7%	341
Nc1ccn([C@@H]2O[C@H](COP(=O)(O)OC(CNC(=O)c3ccccc3)P(=O)(O)O)[C@@H](O)[C@H]2O)c(=O)n1 (stereo in doubt; 5a-s) [listing 2 of 2 here]	16 nM		
Nc1ccn([C@@H]2O[C@H](COP(=O)(O)O[C@@H](c3cccc(Oc4ccccc4)c3)P(=O)(O)O)[C@@H](O)[C@H]2O)c(=O)n1	19 nM	87.6%	2190
CC(=O)NC[C@@H]1CCC(OP(=O)(O)OC[C@H]2O[C@@H](n3ccc(N)nc3=O)[C@H](O)[C@@H]2O)(P(=O)(O)O)[C@H]1OCc1ccccc1 (stereo in doubt; 4-h)			1490
Nc1ccn([C@@H]2O[C@H](COP(=O)(O)OC(CN3C(=O)CCC3=O)P(=O)(O)O)[C@@H](O)[C@H]2O)c(=O)n1 (stereo in doubt; 5e-s) [listing 2 of 2 here]	224 nM		
CC(=O)NC[C@@H]1CCC(OP(=O)(O)OC[C@H]2O[C@@H](n3ccc(N)nc3=O)[C@H](O)[C@@H]2O)(P(=O)(O)O)[C@H]1OCc1ccccc1 (stereo in doubt; 4-l)			87
Nc1ccn([C@@H]2O[C@H](COP(=O)(O)OC(CN3C(=O)c4ccccc4C3=O)P(=O)(O)O)[C@@H](O)[C@H]2O)c(=O)n1 (stereo in doubt; 5f-s)		34.5%	
Nc1ccn([C@@H]2O[C@H](COP(=O)(O)OC(C(=O)N3CCCC3)P(=O)(O)O)[C@@H](O)[C@H]2O)c(=O)n1 (stereo in doubt; 5c-S) [listing 2 of 2 here]		77%	694
CC(=O)N[C@H]1[C@H](Oc2ccccc2)OC(C(OP(=O)(O)OC[C@H]2O[C@@H](n3ccc(N)nc3=O)[C@H](O)[C@@H]2O)P(=O)(O)O)=C[C@@H]1O (stereo in doubt; 1-l) [listing 2 of 2 here]			67
Nc1ccn([C@@H]2O[C@H](COP(=O)(O)OC(c3ccccc3)P(=O)(O)O)[C@@H](O)[C@H]2O)c(=O)n1 (stereo in doubt; 2l) [listing 2 of 2 here]	1000 nM		
Nc1ccn([C@@H]2O[C@H](COP(=O)(O)OC(C(=O)N3CCCCC3)P(=O)(O)O)[C@@H](O)[C@H]2O)c(=O)n1 (stereo in doubt; 5d-s) [listing 2 of 2 here]	20 nM		
Nc1ccn([C@@H]2O[C@H](COP(=O)(O)OC(C(=O)N3CCCCC3)P(=O)(O)O)[C@@H](O)[C@H]2O)c(=O)n1 (stereo in doubt; 5d-l) [listing 2 of 2 here]	45 nM		
